Screening results deposited in PubChem by several laboratories.
Rows were chosen to be rich in hits. Some 2.6% of all compounds tested hit in one or more screens of this group.
MEKK2mut PB1 HTS: MEK5 binding signal on mutant MEKK2 PB1, primary screen, biochemical, multiplex bead flow cytometry, Alexa488-MEK5 | percent response, % at 10 µM | Alexa488-MEK5 binding to MEKK2 mutant | hit rate 0.35% among 290,000; in the data active means percent response above about 24%, passing the limit was not always enough
MEKK2 WT-MEK5: modulators of MEK5 binding to wildtype MEKK2, primary screen, biochemical, multiplex bead flow cytometry, Alexa488-MEK5; Mitogen-activated protein kinase kinase kinase 2 (Homo sapiens), Q9Y2U5; Alexa488-MEK5 binding to MEKK2 WT; actives lie on both sides; binding response (% of control), % at 10 µM; hit rate 1.1% among 290,000; in the data active means binding response below about 67% or above about 130%
Lipid droplet: inhibitors of hepatocyte lipid droplet formation, primary screen, imaging, high-throughput imaging, BODIPY stain; AML12 mouse hepatocytes, oleate lipid droplets; inhibition, % at 6.5 µM; hit rate 0.4% among 240,000; AID 1656, 2009;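 active means lipid droplet intensity inhibited by at least 50%, with more than 500 cells counted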
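Material: mouse AML12 hepatocyte cell line, fixed after treatment; Timing: compound with oleate, overnight; Technique: high-content imaging of BODIPY-stained droplets and DAPI nuclei; Probe or stimulus: oleate, 100 µM final; Dosing: compound at 6.5 µM only.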
MEKK3 PB1 HTS: modulators of MEKK3-MEK5 PB1 binding, primary screen, biochemical, wildtype MEKK3, multiplex bead flow cytometry, Alexa488-MEK5. AID 1529, 2009. hit rate 1.4% among 290,000. binding response (% of control), % at 10 µM. bead-based flow cytometry, Alexa488-MEK5 binding to MEKK3; actives lie on both sides; 0 = blocked by unlabeled MEK5, 100 = vehicle. Mitogen-activated protein kinase kinase kinase 3 (Homo sapiens), Q99759;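 active means binding response more than 3 SD above or below the average of its plate-row segment, actives on both sides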;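 further: Alexa488 bead fluorescence after subtracting the streptavidin-only scavenger bead signal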
Target sequence (Q99759 whole entry, looked up): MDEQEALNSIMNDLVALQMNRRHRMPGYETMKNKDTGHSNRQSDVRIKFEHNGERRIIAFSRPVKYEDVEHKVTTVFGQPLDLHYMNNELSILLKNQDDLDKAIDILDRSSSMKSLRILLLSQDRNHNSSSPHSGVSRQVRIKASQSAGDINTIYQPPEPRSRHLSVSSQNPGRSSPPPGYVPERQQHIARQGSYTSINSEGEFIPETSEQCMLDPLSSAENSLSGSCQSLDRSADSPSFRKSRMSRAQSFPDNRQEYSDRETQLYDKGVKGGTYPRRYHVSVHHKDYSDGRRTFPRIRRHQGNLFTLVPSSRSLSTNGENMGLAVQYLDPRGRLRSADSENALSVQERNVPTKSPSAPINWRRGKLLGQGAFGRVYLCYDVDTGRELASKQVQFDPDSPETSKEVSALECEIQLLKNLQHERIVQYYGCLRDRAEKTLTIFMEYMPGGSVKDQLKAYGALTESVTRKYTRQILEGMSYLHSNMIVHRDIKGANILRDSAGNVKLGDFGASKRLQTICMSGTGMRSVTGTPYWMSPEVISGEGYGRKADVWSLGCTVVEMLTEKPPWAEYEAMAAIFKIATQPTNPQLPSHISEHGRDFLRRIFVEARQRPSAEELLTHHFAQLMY
MEKK2wt confirm: modulators of MEK5 binding to wildtype MEKK2, confirmation, biochemical, single concentration, multiplex bead flow cytometry | shares compounds with MEKK3 PB1 HTS | Alexa488-MEK5 binding to MEKK2 WT; actives lie on both sides | AID 1892, 2009 | hit rate 2.4% among 5,900 | binding response (% of control), % at 10 µM; in the data active means binding response below about 16% or above about 210%; inactive means in between
MEKK2mut confirm: mutant MEKK2 PB1-MEK5 binding signal retest – biochemical, single concentration, multiplex bead flow cytometry, confirmation. AID 1893, 2009. shares compounds with MEKK3 PB1 HTS. hit rate 2% among 5,900. Alexa488-MEK5 binding to MEKK2 mutant. percent response, % at 10 µM; in the data active means percent response mostly above about 71%, no sharp cut-off; inactive means mostly below about 38%;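 further: higher means compound restores mutant binding toward wildtype level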
MEKK3 confirm: MEKK3 wild-type PB1 binding to MEK5, inhibitors, confirmation, biochemical, bead multiplex flow cytometry, single concentration, wildtype; AID 1894, 2009; binding response (% of control), % at 10 µM; hit rate 1.8% among 5,900; shares compounds with MEKK3 PB1 HTS; Alexa488-MEK5 binding to MEKK3; hits give low values;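 active means binding response below 72% of control, or above a set upper limit, though filed actives all read lower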
Each line names hits and unclear results; the compound was inactive in the other large screens (follow-up assays come after a bar, where shown); [ ] = dose if it differs, or a comment.

O=C(NCc1ccco1)C1CC(c2ccc(F)cc2)=NO1 (configuration not stated)	MEKK3 PB1 HTS 73[inhibitor] | MEKK2wt confirm inactive | MEKK2mut confirm inactive | MEKK3 confirm inactive
CCn1c(SCC(=O)c2ccccc2)nc2sc3c(c2c1=O)CCN(C)C3	MEKK3 PB1 HTS 130.0 | MEKK2wt confirm inactive | MEKK2mut confirm inactive | MEKK3 confirm inactive
O=C(CSCC(=O)NC1CCCC1)Nc1ccccc1	MEKK3 PB1 HTS 128 | MEKK2wt confirm inactive | MEKK2mut confirm inactive | MEKK3 confirm inactive
O=C(CNc1cc(S(=O)(=O)N2CCOCC2)ccc1NCC1CCCO1)Nc1ccc(F)c(F)c1 (configuration not stated)	none
N#Cc1cccc(NC(=O)Cn2c3[n+](c4ccc(C(F)(F)F)cc42)CCCCC3)c1	MEKK3 PB1 HTS 69[inhibitor] | MEKK2wt confirm inactive | MEKK2mut confirm inactive | MEKK3 confirm inactive
O=C(Cn1cnc2cc([N+](=O)[O-])ccc2c1=O)Nc1ccccc1-c1ccccc1	none
CCCCC(=O)OCC(=O)c1cc(C)n(-c2c(C)n(C)n(-c3ccccc3)c2=O)c1C	MEKK3 PB1 HTS 65.0[inhibitor] | MEKK2wt confirm inactive | MEKK2mut confirm inactive | MEKK3 confirm inactive
Cc1ccc(C(=O)NCCN2C3=NC[C@H](C)N3C[C@H]2Cc2ccc(O)cc2)cc1Br	none
COc1ccc(CC(=O)NNc2ncnc3c2cnn3-c2ccc(C)cc2)cc1	none
COC(=O)c1c(C)oc(C)c1S(=O)(=O)N1CCCC1	MEKK3 PB1 HTS 131.0 | MEKK2wt confirm inactive | MEKK2mut confirm inactive | MEKK3 confirm inactive
Cc1ccc(S(=O)(=O)Oc2ccc3ccc(O)cc3c2)cc1	none
CN(CC(O)COc1ccccc1F)C1CCCCC1 (configuration not stated)	none
COc1ccccc1NC1=NCC(=O)N1Cc1ccccc1	MEKK2mut PB1 HTS 47 (no result: Lipid droplet) | MEKK2wt confirm inactive | MEKK2mut confirm inactive | MEKK3 confirm inactive
Cc1cc(C)c2cc3c(ccn3C3OC[C@H](O)[C@H](O)[C@H]3O)cc2n1 (some centres not stated)	MEKK2 WT-MEK5 6.0[inhibitor] | MEKK2wt confirm inactive | MEKK2mut confirm inactive | MEKK3 confirm inactive
Cc1cc(C(=O)COC(=O)CC2Sc3ccccc3NC2=O)c(C)n1-c1ccccc1 (configuration not stated)	MEKK3 PB1 HTS 136.0 | MEKK2wt confirm inactive | MEKK2mut confirm inactive | MEKK3 confirm inactive
Cc1ccc(C(=O)N(Cc2nc3ccccc3c(=O)[nH]2)C2CCCC2)cc1	none
C#CCOCCOCCOCCNc1nc(N2CCN(C(=O)[C@H]([C@@H](C)CC)n3cc([C@@H](N)CC(C)C)nn3)CC2)nc(N2CCN(C(=O)[C@H](CCCCN)n3cc([C@@H](N)CC(C)C)nn3)CC2)n1	MEKK2 WT-MEK5 151 | MEKK2wt confirm inactive | MEKK2mut confirm inactive | MEKK3 confirm inactive
O=C(CCc1cn2ccccc2n1)NC1CCCc2c1cnn2-c1ccccc1F (configuration not stated)	none
Cc1ccc2nc(C)cc(N/N=C/c3cccc(O)c3)c2c1	none
COc1cc(/C=C/C(=O)C2C(=O)C=C(C)OC2=O)cc(OC)c1O (configuration not stated)	MEKK3 PB1 HTS 135 | MEKK2wt confirm inactive | MEKK2mut confirm inactive | MEKK3 confirm inactive
Cc1ccc(C(=O)N/N=c2\sc3ccccc3n2C)cc1	MEKK3 PB1 HTS 136.0 | MEKK2wt confirm inactive | MEKK2mut confirm inactive | MEKK3 confirm inactive
COc1ccc(-c2nnn(CC(=O)c3ccc4c(c3)OCCO4)n2)cc1OC	MEKK3 PB1 HTS 123.0 | MEKK2wt confirm inactive | MEKK2mut confirm inactive | MEKK3 confirm inactive
O=C(CCCN1C(=O)c2ccccc2C1=O)NCCN1C(=O)S/C(=C\c2cccs2)C1=O	none
CC(C)(C)NC(=O)CN(C(=O)c1snc(C(=O)NC2CCCCC2)c1N)c1ccc(F)cc1	none (no result: Lipid droplet)
